Data set [1] can be described thus: Aggregation property of the compound in NMR buffer assessed as aggregate size at 500 uM by dynamic light scattering analysis. The class given is physicochemical. The gist of the method:
(§1)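 Dynamic light scattering in NMR buffer, samples filtered through 0.22 μm and centrifuged 5 min at 13 500 rpm before measurement. Autocorrelation accumulated 150 s at a 173° scattering angle, in replicates of 3–5, with water viscosity used in analysis; intensity or volume size distributions reported.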

The nature of data set [2]: Aggregation property of the compound in NMR buffer assessed as diameter of aggregate at 500 uM by dynamic light scattering analysis. Format: physicochemical. The gist of the method:
as §1

The nature of data set [3]: Aggregation property of the compound in NMR buffer assessed as amorphous morphology at 200 uM by uranyl acetate staining-based transmission electron microscopic analysis. The class given is physicochemical.
Data set [4] in a line: Aggregation property of the compound assessed as shift in peak width by 1H-NMR analysis. Format: physicochemical. The procedure, abridged:
(§2)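 Line widths, chemical shifts and peak intensities tracked; CAC taken as the concentration where intensities deviate from linear dependence, or, for line width, the minimal concentration that increases peak width.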

The nature of data set [5]: Aggregation property of the compound assessed as change in chemical shift by 1H-NMR analysis. The class given is physicochemical. The procedure, abridged: as §2
A short description of data set [6]: Aggregation property of the compound assessed as change in peak intensity by measuring concentration at which peak intensities deviated from the linear correlation by 1H-NMR analysis. Format: physicochemical. The procedure, abridged: as §2
The nature of data set [7]: Aggregation property of the compound assessed as change in saturation transfer at 100 uM irradiated at 8.61 ppm by STD NMR spectra analysis. Format: physicochemical. The procedure, abridged:
(§3)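 STD NMR, saturation by a train of 40 Gaussian pulses of 50 ms each; selective on-resonance irradiation at the stated ppm (TX at 7.48 ppm), off-resonance at 30 ppm, interleaved and subtracted by phase cycling. 32K points, 16 ppm width centred at 4.7 ppm, 256 scans, 16 dummy scans, 0.1 s recycle delay (~15 min); 3 Hz exponential line broadening.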

The target of data set [8] is T1, Albumin (Homo sapiens, UniProt P02768). Kind of data set: Binding affinity to human serum albumin assessed as line broadening at 200 uM by 1D 1H NMR analysis.
T1 sequence (P02768 whole entry): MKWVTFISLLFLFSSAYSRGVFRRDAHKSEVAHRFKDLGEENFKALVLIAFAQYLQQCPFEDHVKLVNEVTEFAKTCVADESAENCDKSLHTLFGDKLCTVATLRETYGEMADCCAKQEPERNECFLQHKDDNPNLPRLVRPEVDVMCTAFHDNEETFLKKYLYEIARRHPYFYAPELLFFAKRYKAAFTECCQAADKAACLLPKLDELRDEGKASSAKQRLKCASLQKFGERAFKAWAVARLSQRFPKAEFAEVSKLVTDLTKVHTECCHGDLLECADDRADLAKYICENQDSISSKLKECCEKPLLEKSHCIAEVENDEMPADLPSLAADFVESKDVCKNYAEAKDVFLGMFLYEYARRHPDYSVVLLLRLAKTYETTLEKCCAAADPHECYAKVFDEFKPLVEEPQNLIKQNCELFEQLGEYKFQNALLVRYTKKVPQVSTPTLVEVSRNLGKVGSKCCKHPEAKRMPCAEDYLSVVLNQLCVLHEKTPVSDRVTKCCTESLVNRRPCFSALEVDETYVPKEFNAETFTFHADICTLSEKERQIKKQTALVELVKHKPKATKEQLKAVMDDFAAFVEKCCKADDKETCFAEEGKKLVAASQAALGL
The target of data set [9] is T1, Albumin. Kind of data set: Displacement of [13C]oleic acid from human serum albumin by CH-HSQC spectra analysis. The procedure, abridged: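 Fatty-acid-free recombinant HSA at 250 μM in sodium phosphate buffer (20 mM NaPO4, pH 7.6, 50 mM NaCl, D2O), 37 °C for 30 min. 13C-oleic acid (100 mM stock in DMSO-d6, warmed to 50 °C for 10 min) added to 1.5 mM, then 2 h at 37 °C. CH-HSQC at 298 K; loss of site-specific cross-peaks A–H scored.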

Data set [10] deals with T1, Albumin. Kind of data set: Displacement of dansylated arginine from human serum albumin at <150 uM by fluorescence assay. The gist of the method: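 Competition of ligand against 100 μM dansyl-arginine (Sudlow site 1, 1:1 stoichiometry) bound to 2.5 μM HSA. Excitation 370 nm, emission 460 nm. Apparent Kd fitted by Wang's method using least squares, assuming no other ligand sites on HSA, so treated as a maximum apparent value.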

In data set [11] the target is T1, Albumin. Kind of data set: Displacement of dansylated phenylalanine from human serum albumin at <150 uM by fluorescence assay. The procedure, abridged:
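Competition of ligand against 100 μM dansyl-phenylalanine (binds Sudlow sites 1 and 2) bound to 2.5 μM HSA. Excitation 370 nm, emission 480 nm. Fractional saturation modelled with two sites, free HSA assumed negligible; least-squares fit with no further ESI sites, giving maximum apparent dissociation constants.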

Data set [12] deals with T1, Albumin. Kind of data set: Displacement of ANS from human serum albumin at <150 uM by fluorescence assay. The procedure, abridged: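 Fluorescence competition: 2.5 μM HSA with 5 or 100 μM ANS, ligand added over a concentration range. Excitation 360 nm; emission read at 460 and 480 nm to check for blue shift. Signal normalized between ANS alone (minimum) and HSA:ANS (maximum).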

Data set [13] can be described thus: Aggregation property of the compound in NMR buffer at 50 to 250 uM by surface plasmon resonance analysis. The class given is physicochemical. The procedure, abridged: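 SPR on a nonfunctionalized gold nanoparticle sensor; samples in NMR buffer with DMSO at 1.25%, injected at 33 μL/min alongside matched DMSO controls (with HSA where present, 25 μM), in duplicate. Surface regenerated only after HSA-containing injections.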
In general terms: In SPR one partner is held on a chip, and binding of the other changes the refractive index at the surface.

Data set [14] addresses T1, Albumin. Kind of data set: Binding affinity to human serum albumin assessed as inhibition of compound aggregation at 500 uM by dynamic light scattering analysis. The gist of the method:
as §1

In data set [15] the target is T2, Rap guanine nucleotide exchange factor 3 (Homo sapiens, UniProt O95398).
T2 sequence (O95398 whole entry): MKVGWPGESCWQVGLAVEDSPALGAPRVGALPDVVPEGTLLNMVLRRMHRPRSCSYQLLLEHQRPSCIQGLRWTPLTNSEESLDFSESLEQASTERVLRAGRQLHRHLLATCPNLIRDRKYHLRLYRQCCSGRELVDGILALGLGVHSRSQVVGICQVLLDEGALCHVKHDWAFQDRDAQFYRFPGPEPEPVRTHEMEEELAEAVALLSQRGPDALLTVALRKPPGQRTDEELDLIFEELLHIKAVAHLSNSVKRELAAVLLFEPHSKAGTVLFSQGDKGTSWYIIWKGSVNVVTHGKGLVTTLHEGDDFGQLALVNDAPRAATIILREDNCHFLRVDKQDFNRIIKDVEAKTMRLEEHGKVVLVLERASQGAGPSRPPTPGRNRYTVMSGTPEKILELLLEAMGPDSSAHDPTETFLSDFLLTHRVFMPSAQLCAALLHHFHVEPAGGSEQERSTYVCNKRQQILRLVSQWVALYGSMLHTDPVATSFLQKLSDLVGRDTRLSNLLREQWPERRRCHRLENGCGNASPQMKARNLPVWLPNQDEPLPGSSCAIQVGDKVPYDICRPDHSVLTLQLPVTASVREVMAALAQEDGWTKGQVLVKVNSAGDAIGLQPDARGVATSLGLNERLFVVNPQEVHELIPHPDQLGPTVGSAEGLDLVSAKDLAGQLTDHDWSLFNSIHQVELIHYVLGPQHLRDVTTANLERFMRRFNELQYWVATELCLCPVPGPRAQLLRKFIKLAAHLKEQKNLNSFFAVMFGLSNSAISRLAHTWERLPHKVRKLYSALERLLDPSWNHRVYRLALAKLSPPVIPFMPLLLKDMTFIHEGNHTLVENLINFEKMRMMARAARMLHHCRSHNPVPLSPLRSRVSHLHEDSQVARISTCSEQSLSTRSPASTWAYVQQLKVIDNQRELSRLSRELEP
Kind of data set: Binding affinity to human EPAC1 cAMP binding domain (149 to 318 residues) by [15N-1H]HSQC spectroscopic analysis.

The target of data set [16] is T2, Rap guanine nucleotide exchange factor 3. Kind of data set: Binding affinity to human EPAC1 cAMP binding domain (149 to 318 residues) in presence of human serum albumin by [15N-1H]HSQC spectroscopic analysis. The following applies: read-out: Kd(app). The gist of the method: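 100 μM human EPAC1 CBD (149–318) in NMR buffer (Tris pH 7.6) was titrated with inhibitor in the presence of globulin- and fatty-acid-free human serum albumin at stated stoichiometric ratios. Chemical shift differences and peak intensities normalised to ligand-free sample (I/I0, averaged over residues) were tracked. Errors came from propagated signal-to-noise.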

Data set [17] in a line: Binding affinity to Triton-X 100 assessed as peak intensity loss at 150 uM by 1H-NMR spectra analysis.
Data set [18] is described as follows: Binding affinity to Triton-X 100 assessed as change in chemical shift at 150 uM by 1H-NMR spectra analysis.
Data set [19] is described as follows: Binding affinity to Triton-X 100 assessed as line broadening at 150 uM by 1H-NMR spectra analysis.
A short description of data set [20]: Binding affinity to Triton-X 100 assessed as line broadening at 150 uM by 1H-NMR analysis.
Data set [21] can be described thus: Binding affinity to Triton-X 100 assessed as intra-molecular cross relaxation at 500 uM by NOESY spectra analysis. The procedure, abridged: (§4)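 2D NOESY and ROESY of 100 μM ESI with 0.025% Triton X-100 or 500 μM ESI with 0.05% Triton X-100; 2K × 512 complex points, 12 ppm spectral width centred at 4.7 ppm, intra- and intermolecular cross-peaks mapped.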
The nature of data set [22]: Binding affinity to Triton-X 100 assessed as peak size of aggregate at 1:2 ratio of Triton-X 100 to compound by dynamic light scattering analysis. The gist of the method:
as §1

A short description of data set [23]: Binding affinity to Triton-X 100 assessed as peak size of aggregate at 1:1 ratio of Triton-X 100 to compound by dynamic light scattering analysis. The procedure, abridged: as §1
Data set [24] can be described thus: Binding affinity to Triton-X 100 at 500 uM measured after 14 hrs by NOESY spectra analysis. The gist of the method:
as §4

A short description of data set [25]: Binding affinity to Triton-X 100 assessed as inter-molecular cross relaxation at 500 uM by NOESY spectra analysis. The procedure, abridged: as §4
Data set [26] is described as follows: Binding affinity to Triton-X 100 assessed as inter-molecular saturation transfer at 500 uM at 8.61 ppm by STD spectra analysis. The gist of the method: as §3
Data set [27] in a line: Binding affinity to Triton-X 100 assessed as intra-molecular saturation transfer at 500 uM at 8.61 ppm by STD spectra analysis. The gist of the method:
as §3

A short description of data set [28]: Binding affinity to Triton-X 100 assessed as compound-complex formation at 500 uM by NOESY spectra analysis. The procedure, abridged:
as §4

Data set [29] in a line: Binding affinity to Triton-X 100 assessed as change in chemical shift at 100 uM by 1H-NMR spectra analysis.

The source made the active and inactive calls. The rule behind the calls is not given here. A value given as a limit tells only on which side of the number the result lay.

`C[C@@H]1CCc2c(cc(Br)c(F)c2Br)N1C=O` [listing 1 of 2 here]: the Activity in data set [1] was 90 to 600 nm; in data set [2] it was 250 nm; in [3], “Active”; in data set [4] it was “Not Active”; in [5], “Not Active”; in data set [6] it was 150 µM. For the same compound, the Activity result is “Not Active” in data set [7]; “Active” on Albumin [8]; “Active” on Albumin [9]; “Not Active” at Albumin [10]; “Not Active” on Albumin [11]; “Not Active” on Albumin [12]. Also, in data set [13], the Activity entry is given as “Not Active”. For the same compound, on Albumin [14], the “inhibition (INH)” value is listed as “Active”. The values for the Kd in [15] and in [16] were 124 to 184 µM and 757 to 1980 µM, respectively.

Consider `Clc1ccc(COC(Cn2ccnc2)c2ccc(Cl)cc2Cl)c(Cl)c1` (stereo not given), for which the outcome in data set [17], in [18], in [19] and in data set [20] was Active.

Consider `O=C(OCc1ccccc1)c1ccccc1`, for which the outcome in data set [17], in data set [18] and in data set [19] was Active.

Consider `C[C@@H]1CCc2c(cc(Br)c(F)c2Br)N1C=O` [listing 2 of 2 here], for which the result in [21], in [25], in [26], in [27] and in data set [28] was Active. The Activity in data set [22] stood at 70 nm; in [23] it was 10 nm. Besides, in data set [24], the result was inactive.

As to `O=C(O)c1cc(-c2ccc(F)cc2F)ccc1O`, the result in data set [18] and in data set [19] was Active.

Regarding `C[C@@H]1CCc2c(cc(Br)c(F)c2Br)N1C=O` (stereo in doubt; cis), the Activity in [29] was less than 0.34 ppm.

`Nc1nnc(-c2cccc(Cl)c2Cl)c(N)n1`: the result in [18] and in [19] was inactive.

On to `Clc1ccccc1C(c1ccccc1)(c1ccccc1)n1ccnc1`, for which the outcome in data set [17], in data set [18] and in [19] was Active.

Take `C[C@@H]1CCc2c(cc(Br)c(F)c2Br)N1C=O` (stereo in doubt; trans): the Activity in data set [29] amounted to 0.02 ppm.

Consider `O=S(=O)(O)c1cccc2cccc(Nc3ccccc3)c12`, for which the outcome in data set [18] and in [19] was Active.

As to `COC(=O)C1=C(C)NC(C)=C(C(=O)OCCN(C)Cc2ccccc2)C1c1cccc([N+](=O)[O-])c1` (stereo not given), the outcome in data set [17], in data set [18] and in data set [19] was Active.

(Values after ChEMBL document CHEMBL4396878, “Mechanisms of Specific versus Nonspecific Interactions of Aggregation-Prone Inhibitors and Attenuators” (J Med Chem, 2019).)
